Assays:
[1] = Inhibition of human C-terminal Avi biotinylated tagged KRAS isoform 4B G12D mutant (1 to 169 residues) expressed in Escherichia coli measured after 1 hr by HTRF assay
[2] = target: GTPase KRas (Homo sapiens, UniProt P01116, G12D); experiment: Inhibition of KRAS G12D mutant in human AGS cells assessed as reduction in ERK phosphorylation measured after 3 hrs by In-Cell Western assay; type: cell-based
[3] = Binding affinity to human AviTEV6His-tagged KRAS isoform 4B G12D mutant (1 to 169 residues) expressed in Escherichia coli BL21 (DE3) assessed as dissociation constant by SPR analysis
[4] = target: GTPase KRas (Homo sapiens, UniProt P01116); experiment: Binding affinity to human AviTEV6His-tagged KRAS isoform 4B wild type (1 to 169 residues) expressed in Escherichia coli BL21 (DE3) assessed as dissociation constant by SPR analysis
How it was run: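 SPR measurement; where the KD fell beyond what the instrument can accurately determine, it was reported as an approximate value.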

[5] = In vivo inhibition of KRAS G12D mutant in CD-1 athymic nude-Foxn1nu mouse xenografted with human Panc 04.03 cells assessed as reduction in ERK phosphorylation in tumor lysates at 30 mg/kg, ip measured after 1 hr; type: functional; conditions: CD-1, Panc 04.03, Neoplasm
How it was run: (§1)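 The Panc 04.03 xenograft model received 30 mg/kg IP BID. Tumor pERK signal was measured 1 h and 12 h after the second dose. Mean pERK inhibition versus the vehicle cohort was assessed by two-tailed Student's t test with equal variance.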

[6] = test system: MKN-1; experiment: Cytotoxicity against human MKN-1 cells harboring wild type KRAS assessed as reduction in cell viability measured after 3 days by 2D viability assay; conditions: MKN-1, 72 h
[7] = Antitumor activity against human Panc 04.03 cells harboring KRAS G12D mutant xenografted in CD-1 nude-Foxn1 mouse assessed as inhibition of tumor growth at 3 mg/kg, ip administered twice a day; type: functional; conditions: Panc 04.03, ip
How it was run: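 Mice bearing Panc 04.03 (KRAS G12D) xenografts were dosed IP twice daily (BID) at 3, 10 or 30 mg/kg. Tumor volume was tracked against a vehicle cohort, and mean tumor volume differences were tested by two-tailed Student's t test assuming equal variance.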

[8] = Time during which free drug concentration exceeds IC50 for KRAS G12D mutant-mediated ERK phosphorylation in human Panc 04.03 cells xenografted CD-1 athymic nude-Foxn1nu mouse plasma at 30 mg/kg, ip; conditions: in vivo
[9] = test system: AGS; experiment: cells; conditions: Homo sapiens, 72 h
[10] = Antitumor activity against human Panc 04.03 cells harboring KRAS G12D mutant xenografted in CD-1 nude-Foxn1 mouse assessed as tumor regression at 10 mg/kg, ip administered twice a day; conditions: Panc 04.03, ip
[11] = In vivo inhibition of KRAS G12D mutant in CD-1 athymic nude-Foxn1nu mouse xenografted with human Panc 04.03 cells assessed as reduction in ERK phosphorylation in tumor lysates at 30 mg/kg, ip measured after 12 hrs; type: functional; conditions: CD-1, Panc 04.03, Neoplasm; how it was run: as §1
[12] = AUC (0 to 24 hrs) in CD-1 athymic nude-Foxn1nu mouse xenografted with human Panc 04.03 cells at 30 mg/kg, ip BID; type: ADME, organism-based; design: time < 24 hr, route intraperitoneal, dose 30 mg/kg; conditions: in vivo

Row | Structure (SMILES) | IC50 [1] | IC50 [2] | Kd [3] | also measured
1 | Fc1ccc2cccc(-c3ncc4c(N5C[C@H]6CC[C@@H](C5)N6)nc(OCC56CCCN5CCC6)nc4c3F)c2c1F | 7 nM | 97 nM | – | –
2 | CN1CCC[C@H]1COc1nc(N2CCOCC2)c2cnc(-c3cc(O)cc4ccccc34)c(F)c2n1 | 12000 nM | – | 1500 nM | Kd [4]: 560 nM
3 | CN(C)CCOc1nc(N2C[C@H]3CC[C@@H](C2)N3)c2cnc(-c3cc(O)cc4ccccc34)c(F)c2n1 | 70 nM | > 10000 nM | – | –
4 | Fc1c(-c2cccc3cccc(Cl)c23)ncc2c(N3C[C@H]4CC[C@@H](C3)N4)nc(OCC34CCCN3CCC4)nc12 | 15 nM | 190 nM | – | –
5 | Cn1ccnc1CCOc1nc(N2C[C@H]3CC[C@@H](C2)N3)c2cnc(-c3cc(O)cc4ccccc34)c(F)c2n1 | 30 nM | 3500 nM | – | –
6 | CN1CCC[C@H]1COc1nc(N2C[C@H]3CC[C@@H](C2)N3)c2cnc(-c3cc(O)cc4ccccc34)c(F)c2n1 | 5 nM | – | 0.8 nM | –
7 | C#Cc1c(F)ccc2cc(O)cc(-c3ncc4c(N5C[C@H]6CC[C@@H](C5)N6)nc(OC[C@@]56CCCN5C[C@H](F)C6)nc4c3F)c12 | – | – | 0.0002 nM | inhibition in vivo at 30 mg/kg [5]: 62%; IC50 [6]: > 3000 nM; inhibition in vivo at 3 mg/kg [7]: 94%; T>IC50 [8]: 8 h; IC50 [9]: 6 nM; tumor regression % at 10 mg/kg [10]: 62%; inhibition in vivo at 30 mg/kg [11]: 74%
8 | Fc1c(-c2cccc3ccccc23)ncc2c(N3C[C@H]4CC[C@@H](C3)N4)nc(OCC34CCCN3CCC4)nc12 | 360 nM | > 10000 nM | – | –
9 | C#Cc1cccc2cc(O)cc(-c3ncc4c(N5C[C@H]6CC[C@@H](C5)N6)nc(OCC56CCCN5CCC6)nc4c3F)c12 | < 2 nM | 14 nM | – | –
10 | CN1CCC[C@H]1COc1nc(N2CCNCC2)c2cnc(-c3cccc4cccc(Cl)c34)c(F)c2n1 | – | – | 3500 nM | Kd [4]: 36000 nM
11 | Fc1c(-c2cccc3cccc(F)c23)ncc2c(N3C[C@H]4CC[C@@H](C3)N4)nc(OCC34CCCN3CCC4)nc12 | 12 nM | 380 nM | – | –
12 | CN1CCN(c2nc(OC[C@@H]3CCCN3C)nc3c(F)c(-c4cc(O)cc5ccccc45)ncc23)CC1 | 54000 nM | – | 8700 nM | Kd [4]: 6200 nM
13 | Oc1cc(-c2ncc3c(N4C[C@H]5CC[C@@H](C4)N5)nc(OCCN4C[C@@H]5C[C@H]4CO5)nc3c2F)c2ccccc2c1 | 62 nM | 3000 nM | – | –
14 | Oc1cc(-c2ncc3c(N4C[C@H]5CC[C@@H](C4)N5)nc(OCC45CCCN4CCC5)nc3c2F)c2c(Cl)cccc2c1 | < 2 nM | 63 nM | – | –
15 | C#Cc1c(F)ccc2cccc(-c3ncc4c(N5C[C@H]6CC[C@@H](C5)N6)nc(OCC56CCCN5CCC6)nc4c3F)c12 | < 2 nM | 24 nM | – | AUC at 24 h [12]: 9500 ng·h/mL
16 | Oc1cc(-c2ncc3c(N4CC5CCC(C4)N5)ncnc3c2F)c2ccccc2c1 | – | > 10000 nM | – | –
17 | Oc1cc(-c2ncc3c(N4C[C@H]5CC[C@@H](C4)N5)nc(OC[C@@]45CCCN4C[C@H](F)C5)nc3c2F)c2ccccc2c1 | < 2 nM | – | – | –
18 | CN(C)C1CN(c2nc(N3CC4CCC(C3)N4)c3cnc(-c4cc(O)cc5ccccc45)c(F)c3n2)C1 | 69 nM | 1300 nM | – | –

Row | Structure (SMILES) | IC50 [1] | IC50 [2] | Kd [3] | also measured
19 | OCc1cccc2cccc(-c3ncc4c(N5C[C@H]6CC[C@@H](C5)N6)nc(OCC56CCCN5CCC6)nc4c3F)c12 | 79 nM | > 10000 nM | – | –
20 | CN1CCC[C@H]1COc1nc(N2CCNCC2)c2cnc(-c3cc(O)cc4ccccc34)c(F)c2n1 | 980 nM | – | 190 nM | –
21 | Oc1cc(-c2ncc3c(N4C[C@H]5CC[C@@H](C4)N5)nc(OCC45CCCN4CCC5)nc3c2F)c2ccccc2c1 | < 2 nM | 270 nM | – | –
22 | CN1CCC[C@H]1COc1nc(N2CCCNCC2)c2cnc(-c3cc(O)cc4ccccc34)c(F)c2n1 | 2600 nM | – | 420 nM | –
23 | C#Cc1cccc2cccc(-c3ncc4c(N5C[C@H]6CC[C@@H](C5)N6)nc(OCC56CCCN5CCC6)nc4c3F)c12 | 3 nM | 71 nM | – | –
24 | CCc1cccc2cccc(-c3ncc4c(N5C[C@H]6CC[C@@H](C5)N6)nc(OCC56CCCN5CCC6)nc4c3F)c12 | 6 nM | 200 nM | – | –
25 | CN1CCC[C@H]1COc1nc(N2CC3CCC2CN3)c2cnc(-c3cc(O)cc4ccccc34)c(F)c2n1 (stereo partly specified) | 68 nM | – | 9 nM | –
26 | COc1cccc2cccc(-c3ncc4c(N5C[C@H]6CC[C@@H](C5)N6)nc(OCC56CCCN5CCC6)nc4c3F)c12 | 86 nM | 1200 nM | – | –
27 | Oc1cc(-c2ncc3c(N4C[C@H]5CC[C@@H](C4)N5)nc(OC[C@]45CCCN4C[C@@H](F)C5)nc3c2F)c2ccccc2c1 | < 2 nM | – | – | –
28 | Cc1cccc2cccc(-c3ncc4c(N5C[C@H]6CC[C@@H](C5)N6)nc(OCC56CCCN5CCC6)nc4c3F)c12 | 45 nM | 2500 nM | – | –
29 | Fc1ccc2cccc(-c3ncc4c(N5C[C@H]6CC[C@@H](C5)N6)nc(OCC56CCCN5CCC6)nc4c3F)c2c1 | 27 nM | 370 nM | – | –
30 | CN1CCC[C@H]1COc1nc(N2CC3CC(C2)N3)c2cnc(-c3cc(O)cc4ccccc34)c(F)c2n1 (mixture of isomers) | 310 nM | – | 73 nM | –
31 | CC1CN(c2nc(OC[C@@H]3CCCN3C)nc3c(F)c(-c4cc(O)cc5ccccc45)ncc23)CCN1 (mixture of isomers) | 2100 nM | – | 380 nM | –
32 | CC1CNCCN1c1nc(OC[C@@H]2CCCN2C)nc2c(F)c(-c3cc(O)cc4ccccc34)ncc12 (mixture of isomers) | 1500 nM | – | 280 nM | –
33 | CN1CCC[C@H]1COc1nc(N2CC3CC2CN3)c2cnc(-c3cc(O)cc4ccccc34)c(F)c2n1 (mixture of isomers) | 650 nM | – | 96 nM | –
34 | O=C1CCC2(COc3nc(N4CC5CCC(C4)N5)c4cnc(-c5cc(O)cc6ccccc56)c(F)c4n3)CCCN12 (racemic) | 750 nM | > 10000 nM | – | –
35 | Oc1cc(-c2ncc3c(N4CC5CCC(C4)N5)nc(OCC45CCCCN4CCC5)nc3c2F)c2ccccc2c1 (racemic) | 12 nM | 650 nM | – | –

Reference: ChEMBL document CHEMBL5046237, “Identification of MRTX1133, a Noncovalent, Potent, and Selective KRASG12D Inhibitor” (J Med Chem, 2022)
